Data published in ChEMBL document CHEMBL3102784, “Salicylanilide diethyl phosphates: synthesis, antimicrobial activity and cytotoxicity” (Bioorg Med Chem, 2014).
pIC50: −log10 of the molar value. In brackets after ≈: the same amount, converted by molar mass. Activity calls are given as the source filed them. The rule behind the calls is not given here.

What was measured:
[1] = test system: Klebsiella pneumoniae; assay: Antibacterial activity against ESBL-positive Klebsiella pneumoniae J 14368/08 at 500 micromol/L after 24 to 48 hrs by broth microdilution method; type: functional, organism-based
Summary of the method: (§1)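 Broth microdilution in Mueller–Hinton broth, compounds dissolved in DMSO, tested over a dilution series from 500 downward. MIC taken as ≥95% growth reduction (IC95) versus drug-free control. Benzylpenicillin comparator. Readings at 24 and 48 h.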

[2] = test system: Staphylococcus aureus; assay: Antibacterial activity against methicillin-resistant Staphylococcus aureus H 5996/08 after 48 hrs by broth microdilution method; type: functional; conditions: H 5996/08, 48 h; summary of the method: as §1
[3] = test system: Pichia kudriavzevii; assay: Antifungal activity against Candida krusei E28 after 24 hrs by broth microdilution method; type: functional; conditions: E28, 24 h
Summary of the method: (§2)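 Broth microdilution in RPMI 1640 with glutamine, fluconazole as reference. For yeasts, MIC is ≥80% growth reduction (IC80) versus control. For filamentous fungi, the value is expressed as IC50. Readings at 24 and 48 h.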

[4] = test system: Aspergillus fumigatus; assay: Antifungal activity against Aspergillus fumigatus 231 after 48 hrs by broth microdilution method; type: functional; conditions: Aspergillus fumigatus, 231, 48 h; summary of the method: as §2
[5] = test system: Mycobacterium avium; assay: Antimycobacterial activity against isoniazid, rifampicin, ethambutol and ofloxacin-resistant Mycobacterium avium My 330/88 after 21 days; type: functional; conditions: My 330/88, 504 h
Summary of the method: (§3)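 Micromethod MIC in Šula's semisynthetic medium at 37 °C. Compounds added in DMSO at 1000 down to 0.032 µmol/L. Isoniazid standard in sterile water at 0.5–250 µmol/L. Inocula: H37Rv 10^3, M. avium 10^5, M. kansasii 10^4. Read at 14 and 21 d, plus 7 d for M. kansasii.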

[6] = test system: Mycobacterium kansasii; assay: Antimycobacterial activity against Mycobacterium kansasii 6509/96 after 7 days; type: functional; conditions: 6509/96, 168 h; summary of the method: as §3
[7] = test system: Pichia kudriavzevii; assay: Antifungal activity against Candida krusei E28 after 48 hrs by broth microdilution method; type: functional; conditions: E28, 48 h; summary of the method: as §2
[8] = test system: Lichtheimia corymbifera; assay: Antifungal activity against Absidia corymbifera 272 after 24 hrs by broth microdilution method; type: functional; conditions: Lichtheimia corymbifera, 272, 24 h; summary of the method: as §2
[9] = test system: Staphylococcus epidermidis; assay: Antibacterial activity against Staphylococcus epidermidis H 6966/08 after 24 hrs by broth microdilution method; type: functional; conditions: H 6966/08, 24 h; summary of the method: as §1
[10] = test system: Mycobacterium kansasii; assay: Antimycobacterial activity against Mycobacterium kansasii My 235/80 after 7 days; type: functional; conditions: My 235/80, 168 h; summary of the method: as §3
[11] = test system: HepG2; assay: Cytotoxicity against human HepG2 cells after 24 hrs by CellTiter assay; type: cell-based; conditions: HepG2, 24 h
Summary of the method: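 HepG2 cells (passage 27–33) in MEM with 10% FBS, L-glutamine and NEAA, seeded at 1×10^4 per well. Treated next day with compounds at 0.1–100 µM (or 0.1–25 µmol/L), triplicates, <1% DMSO, for 24 h at 37 °C, 5% CO2. MTS reagent added for 2 h, absorbance read at 490 nm. IC50 taken against untreated (100%) and 10% DMSO (0%) controls.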

[12] = test system: Escherichia coli; assay: Antibacterial activity against Escherichia coli CCM 4517 at 500 micromol/L after 24 to 48 hrs by broth microdilution method; type: functional, organism-based; summary of the method: as §1
[13] = test system: Staphylococcus epidermidis; assay: Antibacterial activity against Staphylococcus epidermidis H 6966/08 after 48 hrs by broth microdilution method; type: functional; conditions: H 6966/08, 48 h; summary of the method: as §1
[14] = test system: Aspergillus fumigatus; assay: Antifungal activity against Aspergillus fumigatus 231 after 24 hrs by broth microdilution method; type: functional; conditions: Aspergillus fumigatus, 231, 24 h; summary of the method: as §2
[15] = test system: Pseudomonas aeruginosa; assay: Antibacterial activity against Pseudomonas aeruginosa CCM 1961 at 500 micromol/L after 24 to 48 hrs by broth microdilution method; type: functional, organism-based; summary of the method: as §1
[16] = test system: Staphylococcus aureus; assay: Antibacterial activity against Staphylococcus aureus CCM 4516/08 after 24 hrs by broth microdilution method; type: functional; conditions: CCM 4516/08, 24 h; summary of the method: as §1
[17] = test system: Trichosporon asahii; assay: Antifungal activity against Trichosporon asahii 1188 after 48 hrs by broth microdilution method; type: functional; conditions: Trichosporon asahii, 1188, 48 h; summary of the method: as §2
[18] = test system: Candida albicans; assay: Antifungal activity against Candida albicans ATCC 44859 after 48 hrs by broth microdilution method; type: functional; conditions: ATCC 44859, 48 h; summary of the method: as §2
[19] = test system: Mycobacterium kansasii; assay: Antimycobacterial activity against Mycobacterium kansasii My 235/80 after 14 days; type: functional; conditions: My 235/80, 336 h; summary of the method: as §3
[20] = test system: Mycobacterium tuberculosis; assay: Antimycobacterial activity against Mycobacterium tuberculosis H37Rv My 331/88 after 21 days; type: functional; conditions: H37Rv My 331/88, 504 h; summary of the method: as §3
[21] = test system: Trichosporon asahii; assay: Antifungal activity against Trichosporon asahii 1188 after 24 hrs by broth microdilution method; type: functional; conditions: Trichosporon asahii, 1188, 24 h; summary of the method: as §2
[22] = test system: Mycobacterium kansasii; assay: Antimycobacterial activity against Mycobacterium kansasii 6509/96 after 14 days; type: functional; conditions: 6509/96, 336 h; summary of the method: as §3
[23] = test system: Staphylococcus aureus; assay: Antibacterial activity against Staphylococcus aureus CCM 4516/08 after 48 hrs by broth microdilution method; type: functional; conditions: CCM 4516/08, 48 h; summary of the method: as §1
[24] = test system: Staphylococcus aureus; assay: Antibacterial activity against methicillin-resistant Staphylococcus aureus H 5996/08 after 24 hrs by broth microdilution method; type: functional; conditions: H 5996/08, 24 h; summary of the method: as §1
[25] = test system: Lichtheimia corymbifera; assay: Antifungal activity against Absidia corymbifera 272 after 48 hrs by broth microdilution method; type: functional; conditions: Lichtheimia corymbifera, 272, 48 h; summary of the method: as §2
[26] = test system: Candida albicans; assay: Antifungal activity against Candida albicans ATCC 44859 after 24 hrs by broth microdilution method; type: functional; conditions: ATCC 44859, 24 h; summary of the method: as §2
[27] = test system: Mycobacterium kansasii; assay: Antimycobacterial activity against Mycobacterium kansasii 6509/96 after 21 days; type: functional; conditions: 6509/96, 504 h; summary of the method: as §3
[28] = test system: Trichophyton mentagrophytes; assay: Antifungal activity against Trichophyton mentagrophytes 445 after 120 hrs by broth microdilution method; type: functional; conditions: Trichophyton mentagrophytes, 445, 120 h
Summary of the method: (§4)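 Filamentous dermatophyte tested by broth microdilution in RPMI 1640 with glutamine, fluconazole as reference. Value expressed as IC50 relative to growth control. Read at 72 and 120 h.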

[29] = test system: Enterococcus sp.; assay: Antibacterial activity against Enterococcus sp. J 14365/08 at 500 micromol/L after 24 to 48 hrs by broth microdilution method; type: functional, organism-based; summary of the method: as §1
[30] = test system: Nakaseomyces glabratus; assay: Antifungal activity against Candida glabrata 20/I at 500 micromol/L after 24 to 48 hrs by broth microdilution method; type: functional, organism-based; summary of the method: as §2
[31] = test system: Klebsiella pneumoniae; assay: Antibacterial activity against Klebsiella pneumoniae D 11750/08 at 500 micromol/L after 24 to 48 hrs by broth microdilution method; type: functional, organism-based; summary of the method: as §1
[32] = test system: Mycobacterium avium; assay: Antimycobacterial activity against isoniazid, rifampicin, ethambutol and ofloxacin-resistant Mycobacterium avium My 330/88 after 14 days; type: functional; conditions: My 330/88, 336 h; summary of the method: as §3
[33] = test system: Trichophyton mentagrophytes; assay: Antifungal activity against Trichophyton mentagrophytes 445 after 72 hrs by broth microdilution method; type: functional; conditions: Trichophyton mentagrophytes, 445, 72 h; summary of the method: as §4
[34] = test system: Mycobacterium tuberculosis; assay: Antimycobacterial activity against Mycobacterium tuberculosis H37Rv My 331/88 after 14 days; type: functional; conditions: H37Rv My 331/88, 336 h; summary of the method: as §3
[35] = test system: Mycobacterium kansasii; assay: Antimycobacterial activity against Mycobacterium kansasii My 235/80 after 21 days; type: functional; conditions: My 235/80, 504 h; summary of the method: as §3
[36] = test system: Candida tropicalis; assay: Antifungal activity against Candida tropicalis 156 at 500 micromol/L after 24 to 48 hrs by broth microdilution method; type: functional, organism-based; summary of the method: as §2

Structure (SMILES)	Activity [1]	MIC95 [2]	MIC80 [3]	MIC50 [4]	MIC [5]	MIC [6]	MIC80 [7]	MIC50 [8]	MIC95 [9]	MIC [10]	pIC50 [11]	Activity [12]	MIC95 [13]	MIC50 [14]	Activity [15]	MIC95 [16]	MIC80 [17]	MIC80 [18]	MIC [19]	MIC [20]	other results
CCOP(=O)(OCC)Oc1ccc(Cl)cc1C(=O)Nc1ccc(Cl)c(Cl)c1	inactive	> 500 µM	> 500 µM	> 500 µM	16 µM (≈ 7.24 µg/mL)	4 µM (≈ 1.81 µg/mL)	> 500 µM	> 500 µM	> 500 µM	4 µM (≈ 1.81 µg/mL)	5.55	inactive	> 500 µM	> 500 µM	inactive	> 500 µM	> 500 µM	> 500 µM	4 µM (≈ 1.81 µg/mL)	1 µM (≈ 0.453 µg/mL)	MIC80 [21]: > 500 µM; MIC [22]: 4 µM (≈ 1.81 µg/mL); MIC95 [23]: > 500 µM; MIC95 [24]: > 500 µM; MIC50 [25]: > 500 µM; MIC80 [26]: > 500 µM; MIC [27]: 4 µM (≈ 1.81 µg/mL); MIC50 [28]: 500 µM (≈ 226 µg/mL); Activity [29]: inactive; Activity [30]: inactive; Activity [31]: inactive; MIC [32]: 16 µM (≈ 7.24 µg/mL); MIC50 [33]: 500 µM (≈ 226 µg/mL); MIC [34]: 1 µM (≈ 0.453 µg/mL); MIC [35]: 4 µM (≈ 1.81 µg/mL); Activity [36]: inactive
CCOP(=O)(OCC)Oc1ccc(Br)cc1C(=O)Nc1ccc(Cl)c(Cl)c1	inactive	> 500 µM	> 500 µM	> 500 µM	16 µM (≈ 7.95 µg/mL)	2 µM (≈ 0.994 µg/mL)	> 500 µM	> 500 µM	500 µM (≈ 249 µg/mL)	2 µM (≈ 0.994 µg/mL)	5.69	inactive	> 500 µM	> 500 µM	inactive	500 µM (≈ 249 µg/mL)	> 500 µM	> 500 µM	4 µM (≈ 1.99 µg/mL)	1 µM (≈ 0.497 µg/mL)	MIC80 [21]: > 500 µM; MIC [22]: 4 µM (≈ 1.99 µg/mL); MIC95 [23]: > 500 µM; MIC95 [24]: 500 µM (≈ 249 µg/mL); MIC50 [25]: > 500 µM; MIC80 [26]: > 500 µM; MIC [27]: 4 µM (≈ 1.99 µg/mL); MIC50 [28]: > 500 µM; Activity [29]: inactive; Activity [30]: inactive; Activity [31]: inactive; MIC [32]: 16 µM (≈ 7.95 µg/mL); MIC50 [33]: > 500 µM; MIC [34]: 1 µM (≈ 0.497 µg/mL); MIC [35]: 4 µM (≈ 1.99 µg/mL); Activity [36]: inactive
CCOP(=O)(OCC)Oc1cc(Cl)ccc1C(=O)Nc1ccc(Cl)cc1	inactive	> 500 µM	> 500 µM	> 500 µM	8 µM (≈ 3.35 µg/mL)	4 µM (≈ 1.67 µg/mL)	> 500 µM	> 500 µM	250 µM (≈ 105 µg/mL)	4 µM (≈ 1.67 µg/mL)	5.25	inactive	500 µM (≈ 209 µg/mL)	> 500 µM	inactive	125 µM (≈ 52.3 µg/mL)	> 500 µM	> 500 µM	4 µM (≈ 1.67 µg/mL)	4 µM (≈ 1.67 µg/mL)	MIC80 [21]: > 500 µM; MIC [22]: 8 µM (≈ 3.35 µg/mL); MIC95 [23]: 250 µM (≈ 105 µg/mL); MIC95 [24]: 500 µM (≈ 209 µg/mL); MIC50 [25]: > 500 µM; MIC80 [26]: > 500 µM; MIC [27]: 8 µM (≈ 3.35 µg/mL); MIC50 [28]: 500 µM (≈ 209 µg/mL); Activity [29]: inactive; Activity [30]: inactive; Activity [31]: inactive; MIC [32]: 8 µM (≈ 3.35 µg/mL); MIC50 [33]: 500 µM (≈ 209 µg/mL); MIC [34]: 4 µM (≈ 1.67 µg/mL); MIC [35]: 8 µM (≈ 3.35 µg/mL); Activity [36]: inactive
